Reference: ChEMBL document CHEMBL4513216, “Probing the Open Global Health Chemical Diversity Library for Multistage-Active Starting Points for Next-Generation Antimalarials” (ACS Infect Dis, 2020)

Assay: Toxicity liver stage against HepG2, at 10uM
Assay type: cell-based
Set-up: test concentration 10 uM, cell line HepG2-A16-CD81EGFP
Settings: human, HepG2-A16-CD81EGFP cells; read-out: INHIBITION
Outline: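 Uninfected HepG2-A16-CD81EGFP cells, 3 × 10^3 per well, 1536-well, plated on prespotted compound at 10 μM final, parasite-free screening media added to match infected plates; puromycin 10 μM positive, DMSO 0.5% negative; run in parallel with 48 h PbLuc assay at 37 °C, 5% CO2; viability by CellTiter-Glo luminescence, normalized to controls.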

Compound	cytotoxicity at 10 µM [%]
Cc1ccc(C)c(OCCC(=O)N2CCCN(CC(N)=O)CC2)c1	-8.54
Cc1nn(C)c(C)c1S(=O)(=O)NCCn1ccc(-c2cccs2)n1	-3.53
Cc1ccc(Nc2cc(N3CCN(S(C)(=O)=O)CC3)nc(C)n2)cc1	6.91
CCc1cc(N(C)CCc2noc(C)n2)nc(N2CCOCC2)n1	4.12
Cc1ccc(-c2nc(CN3CCCC3Cn3cncn3)co2)cc1 (stereo unspecified)	-7.29
O=C(N[C@@H]1CC[C@@H](N2CCCC2)[C@@H]1O)c1cc2cccc(F)c2[nH]1	2.91
CC(C)(C)n1cc(CNC2CCN(C(=O)c3ccoc3)CC2)cn1	6.35
Cc1ncc(C(=O)N2C[C@@H]3CC[C@H]2CN(S(=O)(=O)N(C)C)C3)c(C)n1	16.9
COC(=O)NCCC(=O)NCC1(c2cccc(Cl)c2)CC1	-4.31
CN(C)[C@@H]1CCN(C(=O)c2ccccn2)[C@H]1Cc1ccncc1	-63.6
c1ccc(-n2ccc(CN3CCCC3Cn3cccn3)n2)cc1 (stereo unspecified)	-2.48
c1csc(CN2C[C@@H]3COC[C@]3(COCc3ccncc3)C2)c1	18
CC(C)(O)CCc1cccc(C(=O)NCCC2CCOC2)c1 (stereo unspecified)	-1.94
CN(C)C(=O)COCc1cncc2c1CCN(Cc1ccccn1)C2	-2.51
N#Cc1c(CN2CCCC2Cn2cccn2)cn2ccccc12 (stereo unspecified)	-4.67
O=C1CC(N(C(=O)COc2ccc(F)cc2F)C2CC2)C(=O)N1 (stereo unspecified)	-3.59
O=C(C(CNCc1ccco1)c1ccccc1)N1CCOCC1 (stereo unspecified)	-2.1
COCC1CN(Cc2cc(C)on2)Cc2cnn(C)c21 (stereo unspecified)	6.22
O=C(NCCOCC(F)(F)F)c1ccc(-c2ccccc2)[nH]c1=O	-13.9
CCOc1ccc(C(C)NC(=O)N2CCC(C(N)=O)CC2)cc1OC (stereo unspecified)	-4.56
CCO[C@H]1CO[C@@]2(CCCN(Cc3scnc3C)C2)C1	-137
Cc1ccc(C(=O)NS(=O)(=O)c2ccccc2Br)c(=O)[nH]1	-0.704
Cc1nccn1CCCC(=O)N1CCCC(c2noc(C(C)C)n2)C1 (stereo unspecified)	-35.8

Compound	cytotoxicity at 10 µM [%]
CN(CC(=O)NCC(C)(C)c1ccc2c(c1)OCO2)c1cnccn1	-7.5
Cc1ccc(N(CC(=O)N2CCCCC2)C(=O)C2COCCO2)cc1 (stereo unspecified)	13.6
c1ccc2c3c([nH]c2c1)CN(Cc1cc2n(n1)CCNC2)CC3	3.06
CCC(CC)S(=O)(=O)NC(=O)c1ccc2c(c1)ncn2C	-6.58
CC(C)[C@H](NS(C)(=O)=O)C(=O)NCc1cc(-c2ccco2)n[nH]1	-9.13
COc1ccc(C(=O)O)c(OCC(=O)NC(C)c2ccccc2)c1 (stereo unspecified)	1.97
O=c1ccc2c(n1Cc1ccncc1)CCN(C1CCOC1)CC2 (stereo unspecified)	-1.31
COC(=O)c1ccc(N2CCN(CCC#N)C(C)C2)cc1 (stereo unspecified)	-11.3
COCCSc1ccc(-n2ccnc2)nn1	6.11
O=C(c1ccccn1)N1CCC2(CC1)COC(COCC1CCCC1)C2 (stereo unspecified)	-1.18
CCN1CC(CN2CCOCC2)Oc2ncccc2C1=O (stereo unspecified)	-1.1
CC(C)(C)NCc1nn(Cc2ccccc2)nc1-c1ccccc1	11.9
c1cnnc(N2CCCC(NCc3nc(-c4cccs4)no3)C2)c1 (stereo unspecified)	15.8
CC(C)n1[nH]c(=O)c2c1NC(=O)CC2C1CCCCC1 (stereo unspecified)	-12.9
N#Cc1cccc(NC(=O)N(CC(F)F)C2CC2)c1	-16.1
COC(C(=O)N1CCN(Cc2noc(C)n2)CC1)c1ccccc1 (stereo unspecified)	-1.8
Cc1nc2scc(C)n2c1CNc1ccc(C(=O)O)cc1	7.05
CC(C)[C@H]1CN(C(=O)CC2CCC2)C[C@@H]1N(C)C	8.91
CC(C)c1nc(C2CCCN(C(=O)c3ccc4[nH]cnc4c3)C2)no1 (stereo unspecified)	-3.87
Cc1ncsc1C(=O)N1CCCN(Cc2cscn2)CC1	-9.67
O=C(O)c1csc(S(=O)(=O)Nc2c(F)cccc2-n2cccn2)c1	-7.32
NC(=O)c1nc2c(s1)CCN(Cc1ccccc1)CC2	9.61
Cc1nc(N2CCCC2)nc2c1CCN(C(=O)NC(C)C)CC2	2.93

Compound	cytotoxicity at 10 µM [%]
COc1ccc(C)cc1C1(CNc2cncc(Cl)n2)CCOCC1	7.07
O=C1CC(c2ccccc2)C2(CCN(Cc3nccs3)CC2)N1 (stereo unspecified)	4.67
CN(Cc1cc2c(cc1OC(F)F)OCO2)Cc1nccn1C	-1.21
Cc1[nH]ccc1C(=O)Nc1cccc(CN2CCC(O)CC2)c1	0.149
CCCN(CCC)c1ncc(S(=O)(=O)c2ccccc2)c(N)n1	-2.26
NC(=O)CCN1C(=O)CC(Cc2ccc(F)cc2)C1=O (stereo unspecified)	-4.89
C[C@H](NS(C)(=O)=O)C(=O)NCc1cc(-c2ccco2)n[nH]1	-8.27
CC(C)(C)NC(=O)c1cnc2n1CCCC2	-3.32
CN(Cc1ccsc1)c1nc(-c2ccccn2)nc2c1CCNCC2	-6.18
Cc1nc(C(=O)N(C)CC(F)(F)C(F)(F)F)c2ccccn12	2.56
Cc1cccc(OC2CCN(S(=O)(=O)Cc3cccc(F)c3)CC2)n1	-7.79
COc1ccc(CN2CCCCCC2c2cccs2)c(OC)c1 (stereo unspecified)	11
Cc1cc(C)c(CNc2ncnc3ccccc23)c(=O)[nH]1	17.6
O=C(NCCc1ccncc1)[C@H]1C[C@@H]2CCN(c3nncs3)C[C@H]2O1	4.36
CNC(=O)CNCC1(O)CCCN(Cc2ccc(F)c(F)c2)C1=O (stereo unspecified)	-9.88
Cc1nn(C)c(C)c1CN(Cc1cccn1-c1ncccn1)C(C)C	-0.316
COc1ccc(C(C)NCc2ccsc2)cc1Cn1cccn1 (stereo unspecified)	7.86
Cc1csc(NC(=O)Cn2nc(C)ccc2=O)n1	-5.7
NC(=O)C1CCN(c2ccc3cc(Br)ccc3n2)C1 (stereo unspecified)	7.87
COc1cccc(C(C(=O)O)N2CCC(Cn3cccn3)CC2)c1OC (stereo unspecified)	-1.77
Cc1c(C(=O)N(CCN(C)C)Cc2ccccn2)oc2ccccc12	14.4
O=C(NCc1nc(C2CC2)no1)N1CCOC(c2ccccc2F)C1 (stereo unspecified)	-53.7
Cc1ccc(S(N)(=O)=O)cc1C(=O)N1CCc2c(ncnc2N(C)C)C1	-2.71

Compound	cytotoxicity at 10 µM [%]
c1coc(-c2noc(CN3CCCC3Cn3cncn3)n2)c1 (stereo unspecified)	-0.282
CCOC1CCC2(CCN(C(=O)c3csnn3)CC2)c2ccccc21 (stereo unspecified)	-1.58
Cc1cc(C)n(CC2CCCCN2C(=O)c2ccsc2)n1 (stereo unspecified)	-10.3
CC(C)c1nc(CC(=O)Nc2cnccc2O)cs1	9.89
CC(C)c1nn(C)c(N2CCOCC2)c1CNC(C)c1ccco1 (stereo unspecified)	-5.93
CC(C)n1ccc(CN2CCN(c3cc(NC4CC4)nc(N)n3)CC2)c1	-1.45
Cn1cncc1-c1nnc([C@H]2CCN(Cc3ncc[nH]3)C2)o1	1.62
Cc1ncsc1CN1C[C@@H]2CN(Cc3cccnc3)CCO[C@@H]2C1	5.05
CC(=O)N1CCCN(C(=O)NCCc2cc(Cl)cc(Cl)c2)CC1	4.55
CCOC(C)C(=O)Nc1ccc(Sc2nncn2C)c(Cl)c1 (stereo unspecified)	-1.37
Cc1cc(S(=O)(=O)N2CCC(S(C)(=O)=O)CC2)ccc1F	6.25
CC(=O)NCC1(COc2cnccn2)C[C@@H](O)[C@@H](O)C1 (stereo partly specified)	1.47
CCC(CC)C(=O)NCc1cnn(CC)c1	7.19
Cc1nn(C)c(N(C)C)c1CNCc1cccc(CN(C)C)c1	-3.01
CCOCC(=O)N1Cc2cnc(-c3ccccc3)nc2C1	-1.08
O=S(=O)(NCCC(O)c1ccoc1)c1ccc(Cl)s1 (stereo unspecified)	-0.847
CC(C)Cc1n[nH]c(C2CC(=O)N(CC(C)C)C2)n1 (stereo unspecified)	3.49
CCS(=O)(=O)NC(CCSC)C(=O)Nc1cc(F)ccc1C (stereo unspecified)	6.29
CN(C)C(=O)NCc1nnn2c1CN(CC1CCOCC1)CCC2	-128
CCOc1ncccc1CNS(=O)(=O)c1ccc2c(c1)CCCC(=O)N2	12.1
COc1ccc(C(=O)Nc2c(C)nc3cccc(C)n3c2=O)cc1	8.1
COc1ccccc1CC1CCCN(CCN2CCOC2=O)C1 (stereo unspecified)	6.93
Cc1cnc(CNC(=O)C[C@@H]2COC[C@H]3CN(C4CCC4)C[C@@H]23)cn1	-10.6

Compound	cytotoxicity at 10 µM [%]
CC(=O)Nc1ncc(S(=O)(=O)Nc2ccc(C)cc2)s1	8.6
CNC(=O)c1ccc(=O)n(Cc2csc(C(C)(C)C)n2)c1	6.8
Cn1cnnc1CN1CCC2(CCCN(C3CCCCC3)C2=O)C1 (stereo unspecified)	-117
CC(C)N1CCOCC2(CCCN(C(=O)c3cncn3C)C2)C1 (stereo unspecified)	-1.09
CCCn1c(C)c(CC(=O)NCC(C)O)c2c1CC(C)(C)CC2=O (stereo unspecified)	-7.57
Cc1ccc(N2CCc3c(CN(C)Cc4ccco4)cncc3C2)nn1	-6.57
C=C(C)CN1CCC(c2n[nH]c(C3CC3)n2)CC1	-1.92
O=C(c1ccccc1)N1CCC2(CCCN2c2ncccn2)CC1	-127
Cc1cccc(N2CCc3ncc(CNc4ccccn4)n3CC2)n1	2.19
N#Cc1ccccc1OCCN1CCN(C(=O)C2CCCC2)CC1	-52.1
COc1ccc(CCCC(=O)N2CCCC(n3cccn3)C2)cc1 (stereo unspecified)	-7.36
CN(C)c1cc(C(=O)N2CCN(c3cc(C#N)ccn3)CC2)ccn1	-9.27
O=C(COc1ccc(-c2ccccc2)nc1)NCC1CC1	6.8
CN(C)CCN1CCCC12CCN(C(=O)c1cccn1C)CC2	-2.03
CNS(=O)(=O)CC1CCCN1c1ccccn1 (stereo unspecified)	2.83
COc1ccc(NC(=O)Cn2nc(C)ccc2=O)cc1OC	1.57
CC(C)N1CCC(O)(CNC(=O)CC2OCCc3ccccc32)CC1 (stereo unspecified)	5.02
CN(C)CCN1C[C@@H]2CN(C(=O)C3CC=CC3)C[C@@H]2C1=O	-1.34
Cn1cc(CNC2CCS(=O)(=O)C2)c(-c2cc3ccccc3o2)n1 (stereo unspecified)	-39.1
